For test [1], the target named is T1, α1β2γ2s GABAA receptor (rat subunits expressed in Xenopus laevis oocytes) (Rattus norvegicus, UniProt P18508+P62813+P63138). In kind it is cell-based. An outline of the steps:
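Rat α1, β2, γ2S cRNAs injected 1:1:1 into defolliculated stage IV–V Xenopus laevis oocytes, kept 2–3 days at 18°C. Two-electrode voltage clamp at −60 mV, room temperature, Ca-free frog Ringer's pH 7.5. […] Percent change from control peak; t-test.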

In test [2] the target is T1, α1β2γ2s GABAA receptor (rat subunits expressed in Xenopus laevis oocytes). In kind it is cell-based. This is another data set of the same source.
Another test deals with GABAA receptors. As to conditions: ref Wan et al. [39], cited from earlier work.
The next test has as its system α4β3γ1 GABAA receptor. The note with it: insulin, α4β3γ1 isoform; ref [40]; cited from earlier work.
Another test relates to GABAA receptor. The note with it: cited from earlier work.

Where two headings read alike, the source gives them in different places.

T1 sequence (P62813 28-455): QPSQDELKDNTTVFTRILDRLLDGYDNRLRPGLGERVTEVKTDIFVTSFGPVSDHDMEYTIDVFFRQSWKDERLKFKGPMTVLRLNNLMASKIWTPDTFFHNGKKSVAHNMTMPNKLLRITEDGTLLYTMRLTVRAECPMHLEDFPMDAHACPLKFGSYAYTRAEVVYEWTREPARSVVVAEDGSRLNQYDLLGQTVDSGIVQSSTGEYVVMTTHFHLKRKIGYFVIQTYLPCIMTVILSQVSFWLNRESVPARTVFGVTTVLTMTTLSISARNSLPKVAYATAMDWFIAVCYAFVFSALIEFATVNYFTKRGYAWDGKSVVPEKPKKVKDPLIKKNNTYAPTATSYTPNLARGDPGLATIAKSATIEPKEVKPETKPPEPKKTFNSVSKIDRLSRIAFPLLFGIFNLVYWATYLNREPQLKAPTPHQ
T1 sequence (P63138 26-474): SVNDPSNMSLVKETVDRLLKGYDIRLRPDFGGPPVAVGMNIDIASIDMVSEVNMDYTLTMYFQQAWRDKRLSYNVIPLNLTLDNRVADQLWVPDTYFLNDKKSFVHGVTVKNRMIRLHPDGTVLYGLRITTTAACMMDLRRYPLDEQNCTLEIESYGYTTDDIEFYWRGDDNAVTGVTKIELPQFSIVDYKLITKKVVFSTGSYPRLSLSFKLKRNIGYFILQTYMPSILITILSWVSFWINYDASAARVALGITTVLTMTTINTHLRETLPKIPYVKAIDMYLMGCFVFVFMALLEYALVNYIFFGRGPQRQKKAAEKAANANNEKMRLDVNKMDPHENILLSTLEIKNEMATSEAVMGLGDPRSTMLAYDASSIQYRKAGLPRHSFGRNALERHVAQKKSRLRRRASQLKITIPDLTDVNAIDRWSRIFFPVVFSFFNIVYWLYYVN
T1 sequence (P18508 39-466): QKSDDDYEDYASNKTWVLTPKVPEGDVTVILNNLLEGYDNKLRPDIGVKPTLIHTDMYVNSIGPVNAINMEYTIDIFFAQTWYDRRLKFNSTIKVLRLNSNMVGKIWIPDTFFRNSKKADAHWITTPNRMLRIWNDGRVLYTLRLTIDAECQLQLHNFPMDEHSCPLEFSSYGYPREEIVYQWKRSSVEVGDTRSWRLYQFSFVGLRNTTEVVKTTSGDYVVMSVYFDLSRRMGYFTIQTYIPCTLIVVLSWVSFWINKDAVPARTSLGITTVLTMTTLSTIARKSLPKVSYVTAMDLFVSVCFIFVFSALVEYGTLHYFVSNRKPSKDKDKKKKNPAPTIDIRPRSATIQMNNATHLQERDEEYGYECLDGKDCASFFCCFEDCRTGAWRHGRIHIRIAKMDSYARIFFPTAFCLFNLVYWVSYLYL

For the compound “insulin: pancreatic peptide hormone; bovine form (cat I-5500) from Sigma, dissolved in 0.1% acetic acid”, the “effect of insulin on GABA induced current” value is on record as “inhibits currents elicited by 1 µM GABA” in test [1] (1 nM insulin + 1 µM GABA), “inhibits currents elicited by 1 µM GABA” in test [1] (100 nM insulin + 1 µM GABA) and “no significant effect” in test [1] (100 nM insulin + 100 µM GABA). The “reversibility of the inhibitory effect of insulin” value in test [1] (1 nM insulin, then 1 µM GABA only) is given as “reversible”. For the same compound, in test [1] (100 nM insulin), the “saturating insulin concentration” value was “at or near saturating”. Moreover, in test [1] (100 nM insulin co-applied with 100 µM GABA (near saturating), not significant), the “percent change in GABA induced current” value is reported as −0.33 ± 2.0%. The “inhibition of GABA induced current” value in test [1] (insulin co-applied with low (EC30–50) concentrations of GABA) is on record as “about 38%”. Moreover, the “affinity of insulin for the GABA receptor” value in test [1] (stated in discussion, from insulin dose response) is on record as “nanomolar affinity for the GABA receptor”. Besides, the “maximal current with insulin, % of maximal” value in test [2] (100 nM insulin, GABA dose response 0.1 µM to 1 mM) was determined as 99 ± 13%. The “incubation time required for potentiating effect” value in the test on GABAA receptors (500 nM insulin) was “at least 10 minutes”. For the same compound, in the test with GABAA receptors (incubation at least 10 minutes), the “insulin concentration required for potentiating effect” value was 500 nM. In addition, in the test on α4β3γ1 GABAA receptor, the “type of inhibition” value is on record as “mixed type inhibition”.
With `COc1c(O[C@@H]2O[C@H](CO)[C@@H](O)[C@H](O)[C@H]2O)cc2c(c1OC)-c1ccc(SC)c(=O)cc1[C@@H](NC(C)=O)CC2` [thiocolchicoside], the “type of GABAA antagonism” value in the test with GABAA receptor (similar effects and shifts in GABA dose response curves, ref [11]) is “competitive inhibitors of the GABAA receptor”.
Consider `CN1CCc2cc3c(cc2[C@H]1[C@@H]1OC(=O)c2c1ccc1c2OCO1)OCO3` [bicuculline], for which the “type of GABAA antagonism” value in the test on GABAA receptor (rightward shift in GABA EC50, no significant effect on maximal current, ref [2]) is given as “typical competitive inhibitor”.
Take `c1ccc2c(c1)Cc1ccccc1-n1c-2nnc1N1CCNCC1` [pitrazepin]: the “type of GABAA antagonism” value in the test with GABAA receptor (similar effects and shifts in GABA dose response curves, ref [14]) is recorded as “competitive inhibitors of the GABAA receptor”.
For the compound `NCCCC(=O)O` [GABA, γ-aminobutyric acid, reference compound], in test [2] (concentration used for insulin dose response), the “approximate EC30 of GABA” value is recorded as ~1 µM.

The values above are taken from publication PMC2597579 (Neuroscience letters, 2008).
